Results collected from several papers.
Lines come from different studies, so protocols differ.
Target: Serine/threonine-protein kinase Sgk2 (SGK2, Homo sapiens, UniProt Q9HBY8)
Residues used in one study (Q9HBY8 1-367): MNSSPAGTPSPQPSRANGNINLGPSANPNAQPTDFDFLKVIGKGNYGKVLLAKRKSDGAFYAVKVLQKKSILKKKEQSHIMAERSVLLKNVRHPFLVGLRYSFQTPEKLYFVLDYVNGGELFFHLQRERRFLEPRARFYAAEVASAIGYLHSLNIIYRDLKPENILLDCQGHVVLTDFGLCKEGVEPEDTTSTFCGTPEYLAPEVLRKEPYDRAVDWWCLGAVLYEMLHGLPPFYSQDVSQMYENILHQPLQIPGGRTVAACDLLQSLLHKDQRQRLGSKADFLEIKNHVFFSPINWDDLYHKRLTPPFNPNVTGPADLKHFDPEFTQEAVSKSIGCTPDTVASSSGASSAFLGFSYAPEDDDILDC

Structure (SMILES)	assay	setting	remaining binding [%]
Cc1cc(C)c(-n2ccn3nc(-c4cccnc4)cc23)cc1NC(=O)c1cc(C#N)cc(S(F)(F)(F)(F)F)c1	cell-free assay, competition with immobilised ligand	0.1 µM	100
O=C(c1ccc(Nc2ncc(Cl)c(-c3ccc(Cl)s3)n2)cc1)N1CCC(N2CCCC2)CC1	binding, competition with immobilised ligand	1 µM	100
Cn1cc(Cl)c2c(Oc3c(F)cc(Nc4cc(Cl)nc(N)n4)cc3F)ccnc21	cell-free assay, competition with immobilised ligand	0.1 µM	86
O=C(Nc1c[nH]nc1C(=O)NC1CCNCC1)c1cc(F)cc(F)c1	binding, competition with immobilised ligand	1 µM	93
CN(C)c1nccc(-c2cnc3ncccn23)n1	binding	1 µM	81
Nc1ncc2c(n1)-c1c([nH]c3ccc(C#CC4CC4)cc13)CCCC2	binding, competition with immobilised ligand	1 µM	96
CCCOc1ccc([C@@H]2[C@@H](C(=O)O)[C@H](c3ccc4c(c3)OCO4)CN2CC(=O)Nc2c(CC)cccc2CC)cc1	cell-free assay, competition with immobilised ligand	1 µM	69
Cc1cnc(Nc2ccc(C(=O)N3CCC(N4CCCC4)CC3)cc2)nc1-c1cc2ccccc2s1	binding, competition with immobilised ligand	1 µM	29
COc1ccc2c(c1)O[C@H](c1ccc(OC)c(OC)c1)C[C@@H]2NC(=O)C1(c2ccc3c(c2)OC(F)(F)O3)CC1	cell-free assay, competition with immobilised ligand	1 µM	100
CN(c1nccc(-c2cnn3ncccc23)n1)C1CC1	binding	1 µM	86
O=C(Nc1cccnn1)N1CC(C/C=C/c2cncc(Oc3ccc(C(F)(F)F)cn3)n2)C1	cell-free assay, competition with immobilised ligand	1 µM	74
C[C@@H]1CCN(c2nccc(-c3cnn4ncccc34)n2)C1	binding	1 µM	81
CCOC(=O)c1cc2cc(-c3cc(C(=O)NCc4ccc(C(=O)O)cc4)nn3C)ccc2[nH]1	cell-free assay, competition with immobilised ligand	0.1 µM	100
c1cncc(-c2cccc(Nc3nccc(NC4CCCCC4)n3)c2)c1	binding, competition with immobilised ligand	10 µM	95
CN(C)c1nccc(-c2cnn3ncccc23)n1	binding	1 µM	75
COc1cnc(Nc2cccc(S(N)(=O)=O)c2)nc1N1CCN(c2ccccc2)CC1	binding, competition with immobilised ligand	1 µM	82
CN(C)c1ncc(F)c(-c2cnn3ncccc23)n1	binding	1 µM	72
O=C(c1ccc(Nc2ncc(Cl)c(-c3cc4ccccc4s3)n2)cc1)N1CCC(N2CCCC2)CC1	binding, competition with immobilised ligand	1 µM	48
c1cnn2ncc(-c3ccnc(N4CCC45COC5)n3)c2c1	binding	1 µM	65
COc1cnc(Nc2cccc(S(N)(=O)=O)c2)nc1N1CCN(c2ccccc2)C(=O)C1	binding, competition with immobilised ligand	1 µM	83
COc1ncc2cc3ccccc3nc2c1C#N	cell-free assay, competition with immobilised ligand	5 µM	98
